# Source: PubChem
# This is a sample that favours compounds with a hit; in the whole collection about 3.8% have one here.
# MrgX1 PAM = allosterically activates human MrgX1 receptor signaling; Q96LB2; MrgX1-HEK293, Fluo-4 calcium flux, FDSS; active compounds read high; B-score at 10 µM; actives 0.63% (n = 310,000); AID 588675;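 active = plate-corrected calcium response at least 3 library SD above typical, normal starting fluorescence, not activating the receptor alone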;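 note: compound read alongside a low EC10 to EC30 dose of BAM8-22 agonist; peak minus trough fluorescence over baseline measured at the second addition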
# Target sequence (Q96LB2 whole entry, looked up): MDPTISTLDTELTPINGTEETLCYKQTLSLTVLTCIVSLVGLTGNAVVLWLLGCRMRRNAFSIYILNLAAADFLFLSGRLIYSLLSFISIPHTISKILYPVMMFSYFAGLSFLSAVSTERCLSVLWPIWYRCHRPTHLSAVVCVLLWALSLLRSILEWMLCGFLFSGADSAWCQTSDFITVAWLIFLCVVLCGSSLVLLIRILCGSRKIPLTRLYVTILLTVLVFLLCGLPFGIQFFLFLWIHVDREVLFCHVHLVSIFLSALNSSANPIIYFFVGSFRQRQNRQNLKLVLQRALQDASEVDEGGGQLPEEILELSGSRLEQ
# MrgX1 antag = human MrgX1 receptor antagonism, primary screen | B-score at 10 µM | actives 1.3% (n = 310,000) | AID 588676 | Q96LB2 | MRGX1-HEK293 calcium flux, Fluo-4, BAM8-22 antagonism; active compounds read low;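 active = calcium-response B-score plate-corrected more than 3 library SD below zero, starting fluorescence within 5 deviations, no agonist response on first addition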;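 note: peak minus trough fluorescence over baseline after final BAM8-22 challenge near maximal dose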
# Hep lipid drop = hepatic lipid droplet formation modulation; AML12 mouse hepatocytes, oleate lipid droplets, BODIPY imaging; inhibition, % at 6.5 µM; actives 0.4% (n = 240,000); AID 1656;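 active = lipid droplet intensity inhibited by at least 50%, with more than 500 cells counted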
#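 material = mouse AML12 hepatocyte cell line, fixed after treatment | also added = 100 µM oleic acid challenge | doses = compound at 6.5 µM only | schedule = overnight exposure | technique = Image-based BODIPY and DAPI two-channel analysis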
# RGS4 inh = inhibitors of human RGS4. B-score at 10 µM. actives 0.45% (n = 310,000). HEK293 M3R/RGS4 inducible, Fluo-4 calcium flux; active compounds read high; triggered by carbachol at its EC20;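 active = B-score, a plate-corrected calcium signal, over three deviations above library mean, with baseline fluorescence within five deviations of library mean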;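 note: RGS4 expression induced by doxycycline in cells with stable M3 receptor; B-score is computed from the integrated fluorescence ratio over baseline after carbachol; higher B-score means a larger calcium signal and so more RGS4 inhibition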
# Target sequence (P49798 whole entry, looked up): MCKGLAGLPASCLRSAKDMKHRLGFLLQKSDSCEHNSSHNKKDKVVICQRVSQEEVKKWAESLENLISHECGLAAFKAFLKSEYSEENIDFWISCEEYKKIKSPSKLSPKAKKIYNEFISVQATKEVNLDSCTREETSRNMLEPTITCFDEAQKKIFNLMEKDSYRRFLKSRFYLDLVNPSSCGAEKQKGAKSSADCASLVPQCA
# MrgX1 agonist = agonists of human MrgX1 receptor | Q96LB2 | MrgX1-HEK293 cells, Fluo-4 calcium fluorescence, agonist mode; active compounds read high | B-score at 10 µM | actives 0.44% (n = 310,000) | AID 588627;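 active = calcium response B-score plate-corrected fluorescence ratio at least 3 library SD, with starting fluorescence B-score inside 5 SD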
#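 Material: HEK293 cells stably expressing human MrgX1 receptor | Quantity: 15,000 cells per well | Times: Cells plated overnight, dye loaded 0.5 h 37 °C, 0.5 h room temperature | Measured by: Kinetic Fluo-4 NW fluorescence of intracellular calcium | Control set: Positive and negative controls per plate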
# RGS4 pot = potentiators or activators of RGS4. HEK293 M3R/inducible RGS4, carbachol calcium flux Fluo4; active compounds read low. B-score at 10 µM. actives 0.92% (n = 310,000);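 active = B-score of the integrated calcium signal more than 4 SD below the library mean, with starting fluorescence not abnormally high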;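 note: negative B-score means reduced calcium response which marks RGS4 activation or potentiation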
#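 Reagent: ECmax carbachol challenge; Test system: M3R-expressing HEK293 line, RGS4 induced by doxycycline; Schedule: overnight RGS4 induction, 30 min dye load 37 °C, 20 min compound RT; Detection: calcium dye Fluo4 fluorescence; Read-out: Agonist-evoked peak-minus-minimum fluorescence over baseline, integrated ratio, B score.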
# MrgX1 ant reconf = reconfirmed antagonist of human MrgX1 receptor signaling; AID 602420; MrgX1-HEK293, BAM8-22 calcium flux, Fluo-4; active compounds read low; remaining BAM8-22 calcium response % of control (active compounds read low), % at 10 µM; actives 19% (n = 2,300); shares compounds with MrgX1 antag;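 active = remaining agonist calcium response no higher than 100% minus 3 SD of agonist-only control wells, with starting fluorescence near control levels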;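 note: agonist BAM8-22 given at a near maximal EC90 to ECmax level; peak minus minimum fluorescence divided by baseline after agonist addition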
# HEK293 Ca flux = counter-screen for MrgX1 antagonists: effect in parental HEK293 cells | shares compounds with MrgX1 antag | Fluo-4 calcium fluorescence, FDSS | fluorescence ratio F(max-min)/F0 at 10 µM | actives 2% (n = 4,000) | AID 624111;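 active = duplicate-averaged calcium fluorescence ratio at least three times the standard deviation of buffer wells, a nonspecific response in parental cells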
# HEK293 Ca counter = MrgX1 allosteric activator counter-screen hit in parental HEK293 cells | shares compounds with MrgX1 antag | actives 0.4% (n = 4,000) | fluorescence ratio F(max-min)/F0 at 10 µM | parental HEK293 calcium flux, Fluo-4 fluorescence ratio; active compounds read high;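 active = calcium fluorescence ratio, averaged over duplicates, at least 3 SD of the buffer-well ratio, meaning a nonspecific response in receptor-free cells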;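 note: untransfected parental HEK293 lacking MrgX1 used as counterscreen for MrgX1 allosteric activators; fluorescence change taken during the second addition on a kinetic imager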
# HEK293 Ca cntr2 = counter-screen for MrgX1 activators: effect in parental HEK293 cells. actives 8.7% (n = 4,000). shares compounds with MrgX1 antag. Fluo-4 calcium fluorescence (FDSS); active compounds read high. fluorescence ratio F(max-min)/F0 at 10 µM;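 active = calcium fluorescence ratio at least three times the spread of buffer wells, meaning a non-specific response in parental cells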
# The depositor's hits bear a star; i = inactive; nt = no result shown.
SMILES,MrgX1 PAM,MrgX1 antag,Hep lipid drop,RGS4 inh,MrgX1 agonist,RGS4 pot,MrgX1 ant reconf,HEK293 Ca flux,HEK293 Ca counter,HEK293 Ca cntr2
COc1ccc(NC(=O)CSc2nnc(Cn3nnc4ccccc43)n2C)cc1,i,i,-3,nt,i,nt,nt,nt,nt,nt
Cc1c(C#N)c2ccccc2n1CC(=O)NCC1CCCO1 (stereo not drawn),i,-5.1*,nt,i,i,i,i,i,i,i
O=C1OCCC1Sc1nnc(-c2cccc(Br)c2)o1 (stereo not drawn),i,-5.1*,-1,i,i,i,i,i,i,i
Cc1cc(NC(=O)C(C)SCC(=O)Nc2ccccc2N2CCCC2)no1 (stereo not drawn),i,-11*,nt,i,i,i,76%*,i,i,i
CSc1ccccc1NC(=O)CCn1c(=O)sc2ccccc21,i,-6.3*,nt,i,i,i,i,i,i,i
CNc1ccc(Br)cc(C(=O)/C=C/c2cccc(Cl)c2Cl)c1=O,nt,nt,-3,nt,nt,nt,nt,nt,nt,nt
CC1(C)N=C(SCC(=O)Nc2ccc(Cl)cc2Cl)C(c2ccccc2)=N1,i,-7*,1,i,i,i,80%*,i,i,i
CN(C)c1ccc(/C=C(/NC(=O)c2ccccc2Cl)C(=O)NCCN2CCOCC2)cc1,i,i,5,i,i,i,nt,nt,nt,nt
O=C(NC1CCN(S(=O)(=O)c2ccccc2F)CC1)c1cccnc1,i,i,3,i,i,i,nt,nt,nt,nt
COC(=O)CN1C(=O)C2(C(C#N)=C(N)Oc3n[nH]c(-c4cccs4)c32)c2ccccc21 (stereo not drawn),i,i,5,i,i,i,nt,nt,nt,nt
O=C(NCC(c1ccco1)N1CCc2ccccc2C1)C(=O)Nc1ccccc1F (stereo not drawn),i,i,nt,i,i,i,nt,nt,nt,nt
CC(CNC(=O)c1ccc(NC2=NC3CS(=O)(=O)CC3S2)cc1)c1ccccc1 (stereo not drawn),i,-5.2*,8,i,i,i,i,i,i,i
O=S(=O)(c1ccc(F)cc1)N1CCC(N2CCCCCC2)CC1,i,-11*,nt,i,i,i,i,i,i,i
Cc1ccc(C(=O)C2=C(O)C(=O)N(Cc3cccnc3)C2c2ccc(Br)cc2)o1 (stereo not drawn),i,-11*,-3,i,i,i,i,i,i,i
COc1c2c(nc3ccccc13)OC(C(C)(O)CO)C2 (stereo not drawn),i,-6.9*,6,i,i,i,i,i,i,i
CCc1nnc(NC(=O)CSc2nc3cccnc3n2C2CCCCC2)s1,i,i,8,i,i,i,nt,nt,nt,nt
COc1ccc(CC(=O)NC(C)c2ccc(S(N)(=O)=O)cc2)cc1S(=O)(=O)N1CCOCC1 (stereo not drawn),i,-9.3*,-2,i,i,i,i,i,i,i
CC1=C(C(=O)c2ccccc2)C(c2ccc(N3CCOCC3)cc2)NC(=O)N1 (stereo not drawn),i,-8.1*,-2,i,i,i,73%*,i,i,i
CC1=N/C(=C\c2ccc([N+](=O)[O-])cc2)C(=O)N1c1ccc(Cl)cc1,i,i,nt,i,i,i,nt,nt,nt,nt
Clc1ccc(CNC2CCCC2)c(Cl)c1,i,i,-5,i,i,i,nt,nt,nt,nt
Cc1cccc(NS(=O)(=O)c2cn(C)c(=O)n(C)c2=O)c1C,i,i,-10,i,i,i,nt,nt,nt,nt
CCN(CC(=O)NCc1ccncc1)S(=O)(=O)c1ccccc1,i,i,0,i,i,i,nt,nt,nt,nt
Cc1ccc(NC(=O)Nc2cccnc2)cc1Cl,i,-4.7*,18,i,i,i,80%*,i,i,i
CCC(=O)Nc1cccc(-c2cc3ccccc3oc2=O)c1,i,i,0,i,i,i,nt,nt,nt,nt
CC(C)OCCCNC(=O)C1CC(=O)N(CCc2ccc(F)cc2)C1 (stereo not drawn),i,i,-10,i,i,i,nt,nt,nt,nt
SMILES,MrgX1 PAM,MrgX1 antag,Hep lipid drop,RGS4 inh,MrgX1 agonist,RGS4 pot,MrgX1 ant reconf,HEK293 Ca flux,HEK293 Ca counter,HEK293 Ca cntr2
COc1ccc(-c2nnc3n2N=C(c2ccccc2)CS3)cc1OC,nt,nt,8,nt,nt,nt,nt,nt,nt,nt
O=C(CNC(=O)c1ccccc1)NCC(=O)OCC(=O)c1ccc(F)cc1,i,-4.8*,nt,i,i,i,i,i,i,i
CCn1cc(CNCc2cn(C)nc2-c2ccc(C3CCCCC3)cc2)cn1,nt,nt,-11,i,nt,i,nt,nt,nt,nt
CCc1ccc2c(c1)C(NC(C)=O)C(=O)N2CCN1CCOCC1 (stereo not drawn),i,-9.7*,5,i,i,i,i,i,i,i
CCOC(=O)c1ccc(CNCc2ccc(Br)cc2)cc1,i,i,4,i,i,i,nt,nt,nt,nt
Brc1ccc2nc(-c3c[nH]c4ccccc34)cn2c1,i,-5.4*,0,i,i,i,i,i,i,i
Cc1ccccc1OCC(=O)Nc1ccc2c(c1)OCO2,i,-4.5*,nt,i,i,i,84%*,i,i,i
COc1ccc(N=C2C(=Nc3ccc(OC)cc3)N(c3ccccc3)C(=S)N2C(=O)c2ccc(Cl)cc2)cc1,i,i,48,i,i,i,nt,nt,nt,nt
CN1CCN(C(c2ccc(Br)cc2)c2cc(Cl)c3cccnc3c2O)CC1 (stereo not drawn),i,-5.3*,-18,i,i,i,i,i,i,i
